ChEMBL document CHEMBL4325846, “An investigation on 4-thiazolidinone derivatives as dual inhibitors of aldose reductase and protein tyrosine phosphatase 1B, in the search for potential agents for the treatment of type 2 diabetes mellitus and its complications” (Bioorg Med Chem Lett, 2018)
The source made the active and inactive calls. The calls are words filed in the database; no cut-off is given here.

Experiments:
[1] = biological target: T1, Tyrosine-protein phosphatase non-receptor type 1 (Homo sapiens, UniProt P18031); experiment: Inhibition of human full-length GST-fused PTP1B expressed in bacterial expression system using pNPP as substrate
T1 sequence (P18031 whole entry): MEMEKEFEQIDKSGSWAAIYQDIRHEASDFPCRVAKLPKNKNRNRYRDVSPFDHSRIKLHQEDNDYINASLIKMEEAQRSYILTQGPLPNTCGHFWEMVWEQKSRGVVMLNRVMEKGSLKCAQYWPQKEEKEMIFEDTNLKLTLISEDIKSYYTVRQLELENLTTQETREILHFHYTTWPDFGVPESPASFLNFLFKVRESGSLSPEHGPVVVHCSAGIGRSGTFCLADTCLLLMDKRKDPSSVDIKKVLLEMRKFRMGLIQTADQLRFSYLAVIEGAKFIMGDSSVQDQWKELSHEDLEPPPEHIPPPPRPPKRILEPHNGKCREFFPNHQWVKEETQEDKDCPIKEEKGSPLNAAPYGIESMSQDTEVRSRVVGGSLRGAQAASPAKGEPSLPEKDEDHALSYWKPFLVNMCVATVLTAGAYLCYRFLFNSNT
In short: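 Human recombinant PTP1B activity measured with p-nitrophenyl phosphate as substrate and sodium metavanadate as reference inhibitor. IC50 values are reported as mean ± S.E.M.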

[2] = biological target: T2, Aldo-keto reductase family 1 member B1 (Homo sapiens, UniProt P15121); experiment: Inhibition of human recombinant aldose reductase expressed in Escherichia coli BL21 (DE3) pLysS assessed as reduction in NADPH oxidation using L-idose as substrate
[3] = biological target: T1, Tyrosine-protein phosphatase non-receptor type 1; experiment: Non-competitive inhibition of human full-length GST-fused PTP1B expressed in bacterial expression system assessed as dissociation constant of enzyme-inhibitor complex using pNPP as substrate by Michaelis-Menten plot analysis
In short: (§1)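 Human recombinant PTP1B with pNPP, rates measured over varied substrate levels at inhibitor 0–30 µM (steps of 10 µM, or 0/3/6/9 µM). Double-reciprocal plots were drawn, and secondary plots of Km/Vmax versus inhibitor concentration were used. Data are mean ± S.E.M. (n = 3).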

[4] = biological target: T3, Tyrosine-protein phosphatase non-receptor type 1 (Homo sapiens) (UniProt P18031); experiment: Reversible inhibition of human full-length GST-fused PTP1B expressed in bacterial expression system using pNPP as substrate after 60 mins
T3 sequence (whole entry): T1 sequence (P18031 whole entry)
In short: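 PTP1B was preincubated with a saturating inhibitor concentration for 60 min at 37°C. The mixture was then diluted in assay buffer and residual pNPP-hydrolysing activity was measured.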

[5] = biological target: T1, Tyrosine-protein phosphatase non-receptor type 1; experiment: Non-competitive inhibition of human full-length GST-fused PTP1B expressed in bacterial expression system assessed as dissociation constant of enzyme-inhibitor-substrate complex using pNPP as substrate by Michaelis-Menten plot analysis; in short: as §1
[6] = biological target: T2, Aldo-keto reductase family 1 member B1; experiment: Uncompetitive inhibition of human recombinant aldose reductase expressed in Escherichia coli BL21(DE3)pLysS assessed as dissociation constant of enzyme-inhibitor-substrate complex using L-idose as substrate by Morrison's plot analysis
In short: (§2)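 Purified human AR (7 mU) activity was measured across inhibitor concentrations at L-idose 2.1, 3.1, 4.1, 8.3 and 16.6 mM. Data were fitted to the Morrison equation to give Ki app at each substrate level. Ki app versus substrate was then fitted by nonlinear regression to a general tight-binding inhibition model.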

[7] = biological target: T2, Aldo-keto reductase family 1 member B1; experiment: Uncompetitive inhibition of human recombinant aldose reductase expressed in Escherichia coli BL21(DE3)pLysS assessed as dissociation constant of enzyme-inhibitor complex using L-idose as substrate by Morrison's plot analysis; in short: as §2
[8] = biological target: T2, Aldo-keto reductase family 1 member B1; experiment: Reversible inhibition of human recombinant aldose reductase expressed in Escherichia coli BL21(DE3)pLysS assessed as enzyme activity recovery at 0.25 to 2 uM using L-idose as substrate relative to control; parameters: scale not given: the % may be the effect or the level left
[9] = biological target: T3, Tyrosine-protein phosphatase non-receptor type 1 (Homo sapiens); experiment: Inhibition of human full-length GST-fused PTP1B expressed in bacterial expression system at 300 uM using pNPP as substrate relative to control
[10] = biological target: T1, Tyrosine-protein phosphatase non-receptor type 1; experiment: Mixed non-competitive inhibition of human full-length GST-fused PTP1B expressed in bacterial expression system assessed as assessed as dissociation constant of enzyme-inhibitor-substrate complex using pNPP as substrate by double reciprocal plot analysis
In short: (§3)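 Human recombinant PTP1B with pNPP. Rates were measured over varied substrate levels at inhibitor 0, 2, 4 and 6 µM. […] Data are mean ± S.E.M. (n = 3).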

[11] = biological target: T1, Tyrosine-protein phosphatase non-receptor type 1; experiment: Mixed non-competitive inhibition of human full-length GST-fused PTP1B expressed in bacterial expression system assessed as assessed as dissociation constant of enzyme-inhibitor complex using pNPP as substrate by double reciprocal plot analysis; in short: as §3

| SMILES | IC50 [1] [µM] | IC50 [2] [nM] | also measured |
| --- | --- | --- | --- |
| COc1ccc(/C=C2\SC(=S)N(CC(=O)O)C2=O)cc1OCC(N)=O | 679 | 139 | – |
| O=C(O)CN1C(=O)/C(=C/c2cccc(Oc3ccccc3)c2)SC1=S | 86.8 | 25 | – |
| NC(=O)COc1ccc(/C=C2\SC(=S)N(CC(=O)O)C2=O)cc1 | – | 194 | inhibition [9]: 10% |
| O=C(O)CN1C(=O)/C(=C/c2cccc(OCCc3ccccc3)c2)SC1=S | 32.5 | 56 | Ki [3]: 12 µM; inhibition [4]: Active; Ki [5]: 12 µM; Ki [6]: 6.2 nM; Ki [7]: > 300 nM; Activity [8]: 70% |
| O=C(O)CN1C(=O)/C(=C/C=C/c2ccccc2)SC1=S | 171 | 125 | – |
| O=C(O)CN1C(=O)S/C(=C\c2ccc(OCCc3ccccc3)cc2)C1=O | 63.8 | 364 | – |
| O=C(O)CN1C(=O)/C(=C/c2cccc(OCc3ccccc3)c2)SC1=S | 43.1 | 53 | – |
| COc1cc(/C=C2\SC(=S)N(CC(=O)O)C2=O)ccc1OCC(N)=O | 378 | 228 | – |
| O=C(O)CN1C(=O)/C(=C/c2ccc(OCCc3ccccc3)cc2)SC1=S | 49.4 | 104 | – |

Now from value to compound, other results behind:

| IC50 [1] [µM] | IC50 [2] [nM] | SMILES | also measured |
| --- | --- | --- | --- |
| 151 | 323 | COc1cc(/C=C2\SC(=O)N(CC(=O)O)C2=O)ccc1OCc1ccccc1 | – |
| 12.4 | 276 | O=C(O)CN1C(=O)S/C(=C\c2cccc(OCCc3ccccc3)c2)C1=O | Ki [3]: 13.1 µM; inhibition [4]: Active; Ki [5]: 13.1 µM; Ki [6]: 16 nM; Ki [7]: > 500 nM; Activity [8]: 70% |
| 10.6 | 1410 | COc1cc(/C=C2\S/C(=N\c3ccccc3)N(CC(=O)O)C2=O)ccc1OCc1ccccc1 | Ki [10]: 40.6 µM; Ki [11]: 7.6 µM |
| – | 78 | COc1cccc(/C=C2\SC(=S)N(CC(=O)O)C2=O)c1 | – |
| 63.9 | 60 | O=C(O)CN1C(=O)/C(=C/c2ccc(Oc3ccccc3)cc2)SC1=S | – |
| 56 | 52 | O=C(O)CN1C(=O)/C(=C/c2ccc(OCc3ccccc3)cc2)SC1=S | – |
| 716 | 64 | NC(=O)COc1cccc(/C=C2\SC(=S)N(CC(=O)O)C2=O)c1 | – |
| 54.1 | 40 | COc1cc(/C=C2\SC(=S)N(CC(=O)O)C2=O)ccc1OCc1ccccc1 | – |
